Consider 42 compounds from ChEMBL document CHEMBL1132292, “Potentiation of cADPR-induced Ca(2+)-release by methylxanthine analogues” (1999).

Each structure is given as a SMILES string.

Assay [1] can be described thus: compound was screened for their ability to potentiate [Ca2+] release induced by cADRP(an endogenous modulator of ryanodine receptor) in sea urchin egg homogenates at a concentration 2 mM. Type of assay: functional, tissue-based. A digest of the protocol:
(§1)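 Lytechinus pictus egg homogenate (2.5%, from 50% stocks) in Glu-IM (pH 7.2, Hepes). It was Ca2+-loaded for 3 h at room temperature with 0.5 mM ATP, creatine kinase/phosphocreatine, oligomycin, antimycin, azide and 3 μM fluo-3. Fluo-3 fluorescence (ex 490/em 535 nm) was read at 17 °C. Methylxanthine was added 1 min before a slightly releasing cADPR concentration chosen from each experiment's cADPR concentration–response curve. Caffeine was run daily as standard.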

Assay [2] has as its system Lytechinus pictus. As to the kind of experiment: Calcium release in sea urchin egg homogenate at 2 mM as percent of 1 mM caffeine effect.
In assay [3] the test system is Lytechinus pictus. As to the kind of experiment: Percent of 1 mM Caffeine effect to release [Ca2+] at 1 mM in sea urchin egg homogenate.
Assay [4] can be described thus: Compound was screened for their ability to potentiate [Ca2+] release induced by cADRP(an endogenous modulator of ryanodine receptor) in sea urchin egg homogenates at a concentration of 2 mM. Format: functional, tissue-based. A digest of the protocol: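 Lytechinus pictus egg homogenate (2.5%, from 50% stocks), Ca2+-loaded 3 h at room temperature in Glu-IM (pH 7.2) with 0.5 mM ATP, phosphocreatine/creatine phosphokinase, oligomycin, antimycin, azide and 3 μM fluo-3. Fluo-3 fluorescence (ex 490/em 535 nm) read at 17 °C. Methylxanthine at 2 mM added 1 min before a daily-chosen, slightly active cADPR concentration. Caffeine run daily as standard.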

A short description of assay [5]: Calcium release at 2 mM as percent of 1 mM caffeine effect.
The nature of assay [6]: compound was screened for their ability to potentiate [Ca2+] release induced by cADRP(an endogenous modulator of ryanodine receptor) in sea urchin egg homogenates at a concentration 1 mM. Type of assay: functional, tissue-based. A digest of the protocol:
as §1

For `Cn1c(=O)c2ncn(C)c2n(C)c1=O`, the Potentiation in assay [1] is 28.7%. For `CC(=O)CCn1c(=O)c2c(ncn2C)n(C)c1=O`, the Activity in the assay with Lytechinus pictus [2] was found to be 46%. `CC(=O)Cn1c(=O)c2c(ncn2C)n(C)c1=O`: the Activity with Lytechinus pictus [2] was found to be 43%. On the same count and under the same terms, for `CC(=O)CCCn1c(=O)c2c(ncn2C)n(C)c1=O` the value was 37%; for `C#CCn1c(=O)c2c(ncn2CCCC(C)=O)n(C)c1=O`, 81%; for `CC(=O)Cn1c(=O)c2c(ncn2CC(C)=O)n(C)c1=O`, 17%. On the same count and under the same terms, for `Cn1c(=O)c2c(ncn2CCO)n(C)c1=O` [ETOFYLLINE] the value was 43%. Same read-out and setting: in the case of `CC(=O)Cn1cnc2c1c(=O)n(C)c(=O)n2C` it was 65%; in that of `CC(=O)CCCCn1cnc2c1c(=O)n(C)c(=O)n2C` [LOMIFYLLINE], 65%.

The compound `CCOC(=O)CCCCCn1c(=O)c2c(ncn2C)n(C)c1=O` yielded an Activity in the assay with Lytechinus pictus [3] of 103%. Consider `CC(O)CCCCCn1cnc2c1c(=O)n(C)c(=O)n2C` (stereo not drawn), for which the Activity in the assay on Lytechinus pictus [2] turned out to be 105%. Same read-out and setting: for `CC(O)CCCn1cnc2c1c(=O)n(C)c(=O)n2C` (stereo not drawn) the value was 82%. On to `Cn1c(=O)c2c(ncn2CCCCCC(=O)O)n(C)c1=O`, for which the Activity with Lytechinus pictus [3] turned out to be 9.4%. Still for that read-out and setting: for `Cn1cnc2c1c(=O)n(CCCCCC(=O)O)c(=O)n2C` the value was 61%. With `CC(=O)CCCCCCn1c(=O)c2c(ncn2C)n(C)c1=O`, the Activity in the assay with Lytechinus pictus [2] was found to be 76%. As for `CC(=O)CCCCCn1cnc2c1c(=O)n(C)c(=O)n2C`, in the assay on Lytechinus pictus [2], the Activity was determined as 107%.

For `CC(O)CCCn1c(=O)c2c(ncn2C)n(C)c1=O` (stereo not drawn), the Activity in the assay with Lytechinus pictus [2] was 59%. As for `CC(O)CCCCCn1c(=O)c2c(ncn2C)n(C)c1=O` (stereo not drawn), the Activity in the assay with Lytechinus pictus [2] worked out at 54%.

On to `Cn1c(=O)c2[nH]cnc2n(C)c1=O`, for which the Potentiation in assay [4] came to 95.3%.

Regarding `CC(=O)CCCCCn1c(=O)c2c(ncn2CCCC(C)=O)n(C)c1=O`, the Activity in the assay with Lytechinus pictus [2] came out at 38%.

As to `Cn1c(=O)c2c(ncn2CCCCCCCCCCO)n(C)c1=O`, in the assay with Lytechinus pictus [3], the Activity turned out to be 113%. For the compound `CC(O)Cn1c(=O)c2c(ncn2C)n(C)c1=O` (stereo not drawn) [PROTHEOBROMINE], in the assay with Lytechinus pictus [2], the Activity worked out at 83%. Turning to `Cn1c(=O)c2c(ncn2CCCCCCO)n(C)c1=O`, the Activity in the assay with Lytechinus pictus [3] came to 97%.

In the case of `Cn1c(=O)c2c(ncn2CCCCCc2ccccc2)n(C)c1=O`, the Activity in the assay with Lytechinus pictus [2] is reported as 70%.

As to `CC(=O)CCCCCn1c(=O)c2c(ncn2CCCCCC(C)=O)n(C)c1=O`, the Activity in the assay with Lytechinus pictus [2] was determined as 54%. Turning to `CC(=O)CCCn1cnc2c1c(=O)n(CC(C)=O)c(=O)n2C`, the Activity in the assay on Lytechinus pictus [2] is 6.7%. As to `Cn1c(=O)c2c(ncn2C)n(C)c1=O` [CAFFEINE], the Activity in assay [5] is listed as 100%. In assay [6], the Potentiation was found to be 100%. In the case of `CCOC(=O)Cn1cnc2c1c(=O)n(C)c(=O)n2C`, the Activity with Lytechinus pictus [3] turned out to be 87%.

In the case of `Cn1c(=O)c2c(ncn2CCCCO)n(C)c1=O`, in the assay on Lytechinus pictus [2], the Activity was found to be 81%. Consider `CCOC(=O)CCCCCn1cnc2c1c(=O)n(C)c(=O)n2C`, for which the Activity in the assay with Lytechinus pictus [3] is 145%. Take `CC(=O)CCn1cnc2c1c(=O)n(C)c(=O)n2C`: the Activity in the assay on Lytechinus pictus [2] amounted to 97%. As for `CC(=O)CCCCCn1c(=O)c2c(ncn2C)n(C)c1=O`, the Activity in the assay with Lytechinus pictus [2] is reported as 96%. `O=c1[nH]c(=O)c2nc[nH]c2[nH]1`: the Potentiation in assay [4] stood at 41%. As to `CC(O)CCCCCCn1cnc2c1c(=O)n(C)c(=O)n2C` (stereo not drawn), the Activity with Lytechinus pictus [3] came to 98%. `C=CCn1cnc2c1c(=O)n(C)c(=O)n2C`: the Activity in the assay with Lytechinus pictus [2] was determined as 100%.

On to `CC(=O)CCCCCCCCn1cnc2c1c(=O)n(C)c(=O)n2C`, for which the Activity with Lytechinus pictus [3] was determined as 62%. Same read-out and setting: in the case of `Cn1c(=O)c2c(ncn2CC(=O)O)n(C)c1=O` [ACEFYLLINE] it was 1.4%. Turning to `CC(=O)CCCCCCn1cnc2c1c(=O)n(C)c(=O)n2C`, the Activity with Lytechinus pictus [2] is given as 112%.

Regarding `Cn1c(=O)c2nc[nH]c2n(C)c1=O.O` [THEOPHYLLINE], the Activity in the assay with Lytechinus pictus [2] was 106%. With `CC(=O)CCCn1cnc2c1c(=O)n(C)c(=O)n2C`, the Activity in the assay on Lytechinus pictus [2] is recorded as 60%. `C#CCn1c(=O)c2c(ncn2CCCCCCC(C)=O)n(C)c1=O` had an Activity with Lytechinus pictus [3] of 98%. `CC(O)Cn1cnc2c1c(=O)n(C)c(=O)n2C` (stereo not drawn) [PROXYPHYLLINE]: the Activity in the assay on Lytechinus pictus [2] is given as 47%.
